The text below walks through data of paper PMC6412122 (Nucleic Acids Research, 2019).

The target in this experiment is T1, HNA polymerase T6G12_I521L (Thermococcus gorgonarius, UniProt P56689, A485L/A681S/D141A/D669Q/E143A/E609K/E664Q/E730G/I521L/I610M/K659Q/K671H/K674R/L704P/Q665P/R668K/T676R/V589A/V93Q).
T1 sequence (P56689 1-773 V93Q/D141A/E143A/A485L/I521L/V589A/E609K/I610M/K659Q/E664Q/Q665P/R668K/D669Q/K671H/K674R/T676R/A681S/L704P/E730G): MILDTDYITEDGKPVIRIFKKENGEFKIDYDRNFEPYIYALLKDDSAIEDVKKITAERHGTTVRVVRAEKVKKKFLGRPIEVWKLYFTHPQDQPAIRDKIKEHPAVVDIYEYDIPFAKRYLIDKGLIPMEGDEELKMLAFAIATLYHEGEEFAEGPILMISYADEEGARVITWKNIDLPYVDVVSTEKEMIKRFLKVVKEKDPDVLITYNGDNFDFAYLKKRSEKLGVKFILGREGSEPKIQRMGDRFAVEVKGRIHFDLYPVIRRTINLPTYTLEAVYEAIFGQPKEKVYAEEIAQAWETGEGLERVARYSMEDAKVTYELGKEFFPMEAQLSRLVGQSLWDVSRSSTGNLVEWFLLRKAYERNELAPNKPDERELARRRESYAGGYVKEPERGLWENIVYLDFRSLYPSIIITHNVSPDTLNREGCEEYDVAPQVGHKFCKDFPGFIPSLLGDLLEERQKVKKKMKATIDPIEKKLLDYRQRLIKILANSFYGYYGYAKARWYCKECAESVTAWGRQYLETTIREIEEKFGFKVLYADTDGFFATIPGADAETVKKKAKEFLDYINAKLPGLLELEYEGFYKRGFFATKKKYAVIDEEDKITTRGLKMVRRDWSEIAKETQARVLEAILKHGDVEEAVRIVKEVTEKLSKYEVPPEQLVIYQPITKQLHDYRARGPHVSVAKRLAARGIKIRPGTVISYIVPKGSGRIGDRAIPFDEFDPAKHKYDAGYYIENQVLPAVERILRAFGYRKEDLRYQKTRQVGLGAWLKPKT
Format: biochemical. As to conditions: global fitting, k3 fitted; duplex P2T3, 50°C. The method, boiled down:
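Quench-flow at 50 °C: enzyme with P2T3 in 2× Thermopol mixed with nucleotide plus MgSO4 (1 mM extra Mg2+ final). Nucleotide 1.6–100 µM, 4–5 levels; ageing 5 ms–60 s. Quenched with 0.3 M EDTA; 18% denaturing PAGE; duplicates. Active enzyme level set by active-site titration (50 ms dTTP pulse, quadratic fit). Global Matlab least-squares fit; k3 refitted fixed at 0.01 or 0.02 s−1; SD from covariance matrix.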

With `Cc1cn([C@@H]2CO[C@H](COP(=O)(O)OP(=O)(O)OP(=O)(O)O)[C@@H](O)C2)c(=O)[nH]c1=O` [hTTP], the “k2 = kpol” value stood at 0.62 ± 0.13 s⁻¹ and the k3 stood at 0.028 ± 0.002 s⁻¹.
